Source: ChEMBL document CHEMBL1152644, “Synthesis of isoquinolinone-based tetracycles as poly (ADP-ribose) polymerase-1 (PARP-1) inhibitors” (Bioorg Med Chem, 2009)
Counter-ions that a name gives are not always drawn.

Experiments:
[1] = target: Poly [ADP-ribose] polymerase 1 (Homo sapiens, UniProt P09874); test: Inhibition of PARP1
[2] = test system: DU-145; test: Cytotoxicity against human DU145 cells at 10 uM by MTT assay; assay type: functional
[3] = test system: HCT-116; test: Induction of etoposide-induced cytotoxicity in human HCT116 cells assessed as potentiation factor, ratio of cytotoxic IC50 for etoposide alone to cytotoxic IC50 etoposide in presence of drug; assay type: functional
Outline: (§1)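 HCT116 cells in RPMI 1640 with 10% FBS at 37 °C under 5% CO2 were seeded at 3 x 10^4 cells/well and grown overnight. On day 2, medium was replaced with graded temozolomide or etoposide, with or without PARP-1 inhibitor at 0.5 µM. On day 4, CCK-8 was added for 4 h and A450 read. IC50 came from four-parameter logistic fits. Potentiation factor = IC50 (agent alone)/IC50 (agent + inhibitor); mean±S.D. of ≥3 independent experiments.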

[4] = test system: HCT-116; test: Induction of temozolomide-induced cytotoxicity in human HCT116 cells assessed as potentiation factor, ratio of cytotoxic IC50 for temozolomide alone to cytotoxic IC50 temozolomide in presence of drug; assay type: functional; outline: as §1
[5] = test system: HCT-116; test: Cytotoxicity against human HCT116 cells after 2 days; conditions: HCT-116, 48 h

Chain of Poly [ADP-ribose] polymerase 1 (P09874 whole entry): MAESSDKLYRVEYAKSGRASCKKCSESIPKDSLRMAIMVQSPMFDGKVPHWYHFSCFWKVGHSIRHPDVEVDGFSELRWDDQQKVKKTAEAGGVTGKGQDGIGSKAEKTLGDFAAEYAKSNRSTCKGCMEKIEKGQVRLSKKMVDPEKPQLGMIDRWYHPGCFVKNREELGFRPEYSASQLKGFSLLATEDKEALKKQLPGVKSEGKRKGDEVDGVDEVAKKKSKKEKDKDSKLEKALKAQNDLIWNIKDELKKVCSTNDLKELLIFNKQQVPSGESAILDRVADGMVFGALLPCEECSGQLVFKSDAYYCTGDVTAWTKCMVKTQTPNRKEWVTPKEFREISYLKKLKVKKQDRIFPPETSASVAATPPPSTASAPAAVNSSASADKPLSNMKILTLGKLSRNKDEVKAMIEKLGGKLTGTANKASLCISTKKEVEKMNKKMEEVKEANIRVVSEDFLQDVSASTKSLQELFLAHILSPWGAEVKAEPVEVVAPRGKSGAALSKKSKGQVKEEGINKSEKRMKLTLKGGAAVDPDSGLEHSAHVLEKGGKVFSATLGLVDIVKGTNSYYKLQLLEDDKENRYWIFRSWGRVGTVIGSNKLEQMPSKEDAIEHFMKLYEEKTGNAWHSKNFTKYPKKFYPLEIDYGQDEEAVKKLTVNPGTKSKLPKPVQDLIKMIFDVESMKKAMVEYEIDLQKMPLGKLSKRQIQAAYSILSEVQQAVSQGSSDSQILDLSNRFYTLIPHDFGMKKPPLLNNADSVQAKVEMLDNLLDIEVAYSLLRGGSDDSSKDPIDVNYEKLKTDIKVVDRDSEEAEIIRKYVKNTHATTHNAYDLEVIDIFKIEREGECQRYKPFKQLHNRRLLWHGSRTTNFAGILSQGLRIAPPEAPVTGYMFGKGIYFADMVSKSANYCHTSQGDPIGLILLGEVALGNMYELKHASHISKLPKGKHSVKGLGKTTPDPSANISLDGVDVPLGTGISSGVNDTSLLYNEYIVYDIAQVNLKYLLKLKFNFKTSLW

## O=C1NCCc2c(OCCCCN3CCCCC3)cccc21
[1]
  IC50: 10.8 µM

## Cc1ccc2nc3c4ccccc4c(=O)[nH]c3n2c1
[2]
  inhibition at 10 µM: 19.2%
[1]
  IC50: 4.27 µM

## O=c1[nH]c2c(nc3cc(Cl)ccn32)c2ccccc12
[2]
  inhibition at 10 µM: 11.4%
[1]
  IC50: 5.87 µM

## O=c1[nH]c2c(nc3ncccn32)c2ccccc12
[2]
  inhibition at 10 µM: 14.2%
[1]
  IC50: 5.78 µM

## O=c1[nH]c2c(nc3c4ccccc4ccn32)c2ccccc12
[2]
  inhibition at 10 µM: 25.5%
[1]
  IC50: 4.11 µM

## O=c1[nH]c2c(nc3ccc(Cl)cn32)c2ccccc12
[2]
  inhibition at 10 µM: 0.2%
[1]
  IC50: 14.8 µM

## O=c1[nH]c2c(nc3cc(S(=O)(=O)NCCCN4CCOCC4)ccn32)c2ccccc12
[1]
  IC50: 0.036 µM

## O=c1[nH]c2c(nc3ccc(Br)cn32)c2ccccc12
[2]
  inhibition at 10 µM: 6.8%
[1]
  IC50: 12.1 µM

## COc1cc2nc3c4ccccc4c(=O)[nH]c3n2cn1
[2]
  inhibition at 10 µM: 0%
[1]
  IC50: > 100 µM

## Cc1cccc2nc3c4ccccc4c(=O)[nH]c3n12
[2]
  inhibition at 10 µM: 25.6%
[1]
  IC50: > 100 µM

## O=c1[nH]c2c(nc3ccccn32)c2ccccc12
[2]
  inhibition at 10 µM: 7.9%
[1]
  IC50: 0.85 µM

## Cc1cc(C)n2c(c1)nc1c3ccccc3c(=O)[nH]c12
[2]
  inhibition at 10 µM: 38.5%
[1]
  IC50: > 100 µM

## Cc1cccn2c1nc1c3ccccc3c(=O)[nH]c12
[2]
  inhibition at 10 µM: 9.1%
[1]
  IC50: 3.31 µM

## Cc1ccn2c(c1)nc1c3ccccc3c(=O)[nH]c12
[2]
  inhibition at 10 µM: 0%
[3]
  PF50: 1.7
[1]
  IC50: 0.47 µM
[4]
  PF50: 1.7

## Cc1ccn2c(n1)nc1c3ccccc3c(=O)[nH]c12
[2]
  inhibition at 10 µM: 27.7%
[3]
  PF50: 1.2
[1]
  IC50: 0.56 µM
[4]
  PF50: 1.1

## O=c1[nH]c2c(nc3cnccn32)c2ccccc12
[2]
  inhibition at 10 µM: 18.7%
[1]
  IC50: 3.23 µM

## CC[C@@]1(O)C(=O)OCc2c1cc1n(c2=O)Cc2cc3ccccc3nc2-1 [CAMPTOTHECIN]
[2]
  inhibition at 10 µM: 69.4%

## COc1cccc2c1C(=O)c1c(O)c3c(c(O)c1C2=O)C[C@@](O)(C(=O)CO)C[C@@H]3O[C@H]1C[C@H](N)[C@H](O)[C@H](C)O1 [DOXORUBICIN HYDROCHLORIDE]
[2]
  inhibition at 10 µM: 70.3%

## COc1cc([C@@H]2c3cc4c(cc3[C@@H](O[C@@H]3O[C@@H]5CO[C@@H](C)O[C@H]5[C@H](O)[C@H]3O)[C@H]3COC(=O)[C@H]23)OCO4)cc(OC)c1O [ETOPOSIDE]
[2]
  inhibition at 10 µM: 72.1%
[5]
  IC50: 14.4 µM

## Cn1nnc2c(C(N)=O)ncn2c1=O [TEMOZOLOMIDE]
[5]
  IC50: 4.34 µM
